Calls of active or inactive are those of the source.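 Rule for the calls: active = growth inhibition of at least 50% in any replicate; inactive = growth inhibition below 50% in every replicate.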
Assay: P. falciparum blood-stage growth inhibition, late-stage follow-up, M18AAP inhibitor project, cell-based, radiolabel, 3D7, RBCs, Set2 (AID 720736)
Details: P. falciparum 3D7 in RBCs, 3H-hypoxanthine incorporation, 48 h, at 10 µM, stronger effect = higher value
Procedure, shortened: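 Detection – 3H-hypoxanthine uptake by beta counting · Assay system – P. falciparum 3D7-infected RBCs · Control set – vehicle-treated parasites and uninfected RBCs · Schedule – 48 h exposure, 37 °C, 5% O2/5% CO2/90% N2 · Doses – single compound dose of 10 µM, DMSO at most 1% · Medium – hypoxanthine-free RPMI, 10% serum · Evaluation – % growth inhibition versus vehicle-treated parasites, background-subtracted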

Row | growth inhibition (run 1) | growth inhibition (run 2) | Compound
1 | 100% | 99% | COc1cccc(CCNc2c3ccccc3nc3ccccc23)c1
2 | 3% (inactive) |  | COc1ccc(CCN(C)c2ncnc3ccccc23)cc1OC
3 | 95% |  | Oc1ccc(C2CCN(c3ccnc4ccccc34)C2)cc1O (stereo unspecified)
4 | 21% (inactive) |  | CN(CCCc1ccc(O)c(O)c1)c1c2ccccc2nc2ccccc12
5 | 3% (inactive) |  | CN(CCc1ccc(O)c(O)c1)c1ccnc2c(F)cccc12
6 | 95% |  | COc1cc(Br)c(CCNc2c3ccccc3nc3ccccc23)cc1OC
7 | 97% |  | Oc1cccc(CCNc2ccnc3ccccc23)c1O
8 | 0% (inactive) |  | Cc1nc(NCCc2ccc(O)c(O)c2)c2c3c(sc2n1)CCC3
9 | 5% (inactive) |  | COc1ccc(CCN(C)c2ccnc3c(F)cccc23)cc1OC
10 | 35% (inactive) |  | CC(C)(CNc1ccnc2ccccc12)c1ccc(O)c(O)c1
11 | 97% | 92% | COc1ccc(CCN(C)c2ccnc3cc(Cl)ccc23)cc1OC
12 | 91% | 95% | CN(CCc1ccc(O)c(O)c1)c1ccnc2ccccc12
13 | 27% (inactive) |  | COc1ccc(CCNc2c3c(nc4ccc(C)cc24)CCCC3)cc1OC
14 | 20% (inactive) |  | COc1ccc(CCNc2ccnc3c(C)cccc23)cc1OC
15 | 0% (inactive) | 0% (inactive) | COc1ccc(CCNC2CCN(C)CC2)cc1OC
16 | 38% (inactive) | 55% | COc1ccc(CCNc2c3c(nc4ccccc24)CCCC3)cc1OC
17 | 6% (inactive) | 12% (inactive) | COc1ccc(CCNc2ccncc2)cc1OC
18 | 0% (inactive) |  | Oc1ccc(CCNc2ccnc3c(F)cccc23)cc1O
19 |  | 98% | COc1ccc(CCN(C)c2c3ccccc3nc3ccccc23)cc1OC
20 | 1% (inactive) |  | COc1ccc(C2CCN(c3ccnc4ccccc34)CC2)cc1OC
21 | 0% (inactive) | 3% (inactive) | COc1ccc(CCN2CCc3ccccc3C2)cc1OC
22 | 21% (inactive) | 18% (inactive) | Oc1ccc(CCNc2ccc3ccccc3c2)cc1O
23 | 0% (inactive) |  | COc1ccc(CCCN2CCN(C)CC2)cc1OC
24 | 16% (inactive) | 22% (inactive) | Oc1ccc(CCNc2cccc3ccccc23)cc1O
25 | 9% (inactive) | 20% (inactive) | COc1ccc(CCNc2cccc3ccccc23)cc1OC
26 | 5% (inactive) |  | COc1ccc(CCNc2ncnc3ccccc23)cc1OC
27 | 50% |  | Oc1ccc(C2CCCN(c3ccnc4ccccc34)C2)cc1O (stereo unspecified)

Row | growth inhibition (run 1) | growth inhibition (run 2) | Compound
28 | 98% | 100% | COc1ccc(CCNc2c3ccccc3nc3ccccc23)cc1OC
29 | 1% (inactive) |  | CN(CCc1ccc(O)c(O)c1)c1ncnc2ccccc12
30 | 95% | 95% | Oc1ccc(CCNc2c3ccccc3nc3ccccc23)cc1
31 | 12% (inactive) |  | Oc1ccc(CCCNc2c3c(nc4ccccc24)CCCC3)cc1O
32 | 20% (inactive) |  | CCN(CCc1ccc(O)c(O)c1)c1c2ccccc2nc2ccccc12
33 | 5% (inactive) |  | COc1ccc(CCN(C)c2ccnc3c(C)cccc23)cc1OC
34 | 0% (inactive) |  | CN(CCCc1ccc(O)c(O)c1)c1ccnc2ccccc12
35 | 90% | 95% | Oc1ccc(CCNc2c3c(nc4ccccc24)CCCC3)cc1O
36 | 98% |  | CCN(CC)Cc1cc(Nc2ccnc3cc(Cl)ccc23)ccc1O
37 | 95% | 94% | COc1ccc(CCN(C)c2ccnc3ccccc23)cc1OC
38 | 94% |  | COc1ccc(C2CCN(c3ccnc4ccccc34)C2)cc1OC (stereo unspecified)
39 | 72% |  | CCOc1ccc2nccc(NCCc3ccc(OC)c(OC)c3)c2c1
40 | 90% |  | COc1cc(Br)c(CCNc2ccnc3ccccc23)cc1OC
41 | 89% | 98% | Oc1ccc(CCNc2ccnc3ccccc23)cc1O
42 | 92% | 84% | O=c1ccn(CCNc2c3ccccc3nc3ccccc23)cc1OCc1ccccc1
43 | 0% (inactive) |  | COc1ccc(CCNC(c2ccccc2)c2ccccc2)cc1OC
44 | 92% |  | Oc1ccc(CCNc2ccnc3cc(Cl)ccc23)cc1O
45 | 47% (inactive) | 57% | Oc1ccc(CCNC(c2ccccc2)c2ccccc2)cc1O
46 | 91% | 93% | Oc1ccc(CCCNc2c3ccccc3nc3ccccc23)cc1O
47 | 52% | 62% | Oc1ccc(CCN2CCc3ccccc3C2)cc1O
48 | 27% (inactive) | 20% (inactive) | O=C(O)CCCCNc1c2ccccc2nc2ccccc12
49 | 4% (inactive) | 0% (inactive) | CN1CCN(CCc2ccc(O)c(O)c2)CC1
50 | 100% | 99% | COc1ccc(CNc2c3ccccc3nc3ccccc23)cc1OC
51 | 0% (inactive) | 15% (inactive) | O=C(O)CCCNc1c2ccccc2nc2ccccc12
52 | 0% (inactive) | 5% (inactive) | COc1ccc(CCN2CCN(C)CC2)cc1OC
53 | 96% |  | COc1cc(Br)c(CCNc2c3c(nc4ccccc24)CCCC3)cc1OC
54 | 100% | 99% | NCCNc1c2ccccc2nc2ccccc12

Row | growth inhibition (run 1) | growth inhibition (run 2) | Compound
55 | 38% (inactive) | 27% (inactive) | Oc1ccc(CCNc2cncc3ccccc23)cc1O
56 | 19% (inactive) |  | CC(Cc1ccc(O)c(O)c1)Nc1ccnc2ccccc12 (stereo unspecified)
57 | 69% |  | COc1ccc(CCNc2ccnc3cc(Cl)ccc23)cc1OC
58 | 100% | 98% | COc1ccc(CCNc2c3ccccc3nc3ccccc23)cc1
59 | 17% (inactive) |  | COc1ccc(CCCN(C)c2c3ccccc3nc3ccccc23)cc1OC
60 | 5% (inactive) |  | Cc1cccc2c(N(C)CCc3ccc(O)c(O)c3)ccnc12
61 | 4% (inactive) |  | COc1ccc(CCCNc2c3c(nc4ccccc24)CCCC3)cc1OC
62 | 76% |  | Oc1ccc(C2CCN(c3ccnc4ccccc34)CC2)cc1O
63 | 26% (inactive) |  | COc1ccc(CCNc2cc(C)nc3ccccc23)cc1OC
64 | 5% (inactive) | 0% | CN1CCN(CCCc2ccc(O)c(O)c2)CC1
65 | 90% | 95% | Oc1ccc(CCNC2CCN(Cc3ccccc3)CC2)cc1O
66 | 0% (inactive) |  | CN(CCc1ccc(O)c(O)c1)c1ccnc2cc(Cl)ccc12
67 | 94% | 99% | Cc1c(OCc2ccccc2)c(=O)ccn1CCNc1c2ccccc2nc2ccccc12
68 | 26% (inactive) |  | COc1ccc(CCNc2ccnc3c(F)cccc23)cc1OC
69 | 0% (inactive) |  | COc1ccc(CCNC(=O)c2cc(C)ccc2N)cc1OC
70 | 0% (inactive) | 3% (inactive) | COc1ccc(CCNc2ccc3ccccc3c2)cc1OC
71 | 5% (inactive) |  | CN(CCc1ccc(O)c(O)c1)c1c2ccccc2nc2ccccc12
72 | 3% (inactive) | 13% (inactive) | CN(CCc1ccc(O)c(O)c1)c1ccncc1
73 | 0% (inactive) | 0% (inactive) | COc1ccc(CCN(C)c2ccncc2)cc1OC
74 | 56% |  | Cc1cccc2c(NCCc3ccc(O)c(O)c3)ccnc12
75 | 15% (inactive) |  | CCOc1ccc2nccc(N(C)CCc3ccc(OC)c(OC)c3)c2c1
76 | 6% (inactive) |  | Cc1cc(N(C)CCc2ccc(O)c(O)c2)c2ccccc2n1
77 | 88% | 93% | COc1ccc(CCNC2CCN(Cc3ccccc3)CC2)cc1OC
78 | 65% | 63% | COc1ccc(CCNc2cncc3ccccc23)cc1OC
79 | 18% (inactive) |  | CCN(CCc1ccc(OC)c(OC)c1)c1c2ccccc2nc2ccccc12
80 | 88% | 95% | COc1ccc(CCCNc2c3ccccc3nc3ccccc23)cc1OC
